Assay results as given in ChEMBL document CHEMBL4699422, “Synthesis and initial pharmacology of dual-targeting ligands for putative complexes of integrin alphaVbeta3 and PAR2” (RSC Med Chem, 2020).
Activity calls are given as the source filed them. The calls are words filed in the database; no cut-off is given here. Where a SMILES comes first, the peptide text is derived from it. [ ]: non-standard residue; d: D form. The star is where a group is joined. X1 = COCc1cn(CCOCCOCCOCCOCCOCCOCCN*)nn1; Orn = NCCC[C@H](N)C(=O)O; 2Furoyl = O=C(c1ccco1)*

How the values were obtained:
[1] = biological target: Proteinase-activated receptor 2 (Homo sapiens) (UniProt P55085); assay: (§1) Agonist activity at PAR2 in human EA.hy926 cells assessed as stimulation of calcium mobilization treated with cRGD for 30 mins prior to compound addition by Fluo-4-AM dye-based FLIPR assay; format: functional, cell-based; conditions: EA.hy 926, filed as agonist
Method in brief: (§2)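 EA.hy926 cells, passages 7–9, grown in DMEM (4.5 g/L glucose, 4 mM L-glutamine, 1 mM pyruvate, FBS, pen/strep). Calcium read on plate reader as normalized ΔRFU over basal. %Stimulation relative to 100 μM SLIGKV-NH₂ (100%). Curves fitted by 4-variable non-linear regression.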

[2] = biological target: Proteinase-activated receptor 2 (Homo sapiens) (UniProt P55085); assay: (§3) Agonist activity at PAR2 in human EA.hy926 cells assessed as stimulation of calcium mobilization preincubated for 2 hrs with LPS followed by compound addition in absence of cRGD by Fluo-4-AM dye-based FLIPR assay; format: functional, cell-based; conditions: EA.hy 926, filed as agonist
[3] = biological target: T1, Integrin alpha-V/beta-3 (Homo sapiens) (UniProt P05106+P06756); assay: Antagonist activity at integrin alphavbeta3 receptor in HUVEC cells assessed as inhibition of cell adhesion to human vitronectin at 50 uM preincubated for 30 mins followed by transferring to vitronectin coated plates and measured after 1 hr by DAPI staining based inverted fluorescence microscopic analysis; conditions: filed as antagonist, time 90.0 min
Method in brief: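 Wells coated overnight at 4 °C with 20 μg/mL human vitronectin in PBS pH 7.4, blocked with 1% BSA 1 h at 37 °C. HUVEC washed, in DMEM, treated ± 50 μM ligand 30 min at 25 °C, seeded, 1 h at 37 °C. Washed 3× PBS, fixed 3.7% formaldehyde 5 min, nuclei DAPI-stained (5 μg/mL), imaged at 10×.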

[4] = biological target: T2, Proteinase-activated receptor 2 (Homo sapiens, UniProt P55085); assay: Agonist activity at PAR2 in human EA.hy926 cells assessed as stimulation of calcium mobilization by Fluo-4-AM dye-based FLIPR assay; format: functional, cell-based, EA.hy 926; method in brief: as §2
T2 sequence (P55085 whole entry): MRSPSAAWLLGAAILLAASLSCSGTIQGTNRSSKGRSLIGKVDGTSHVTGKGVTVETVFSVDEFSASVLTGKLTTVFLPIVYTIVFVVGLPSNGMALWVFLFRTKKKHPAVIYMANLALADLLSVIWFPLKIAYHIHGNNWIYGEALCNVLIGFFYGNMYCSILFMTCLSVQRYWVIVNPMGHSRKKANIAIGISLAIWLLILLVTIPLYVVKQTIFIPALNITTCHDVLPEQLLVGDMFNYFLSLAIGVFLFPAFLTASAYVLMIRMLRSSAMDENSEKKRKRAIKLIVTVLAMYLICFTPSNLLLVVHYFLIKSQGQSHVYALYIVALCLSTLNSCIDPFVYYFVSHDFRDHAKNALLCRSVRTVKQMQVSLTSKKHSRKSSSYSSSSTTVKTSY

[5] = biological target: Proteinase-activated receptor 2 (Homo sapiens) (UniProt P55085); assay: (§4) Agonist activity at PAR2 in human EA.hy926 cells assessed as stimulation of calcium mobilization preincubated for 2 hrs with LPS and 30 mins with cRGD followed by compound addition by Fluo-4-AM dye-based FLIPR assay; format: functional, cell-based; conditions: EA.hy 926, filed as agonist
[6] = biological target: T1, Integrin alpha-V/beta-3 (Homo sapiens); assay: Inhibition of Alexa Fluor 647 labelled fibronectin binding to integrin alphavbeta3 receptor (unknown origin) expressed in HEK293FT cells at 5 uM preincubated for 10 mins followed by fibronectin addition and measured after 30 mins by flow cytometric analysis; format: cell-based; conditions: filed as antagonist, time 40.0 min
Method in brief: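 HEK293FT co-transfected with αV and β3 constructs (≥24 h), in HBSGB (20 mM HEPES pH 7.4, 150 mM NaCl, 5.5 mM glucose, 1% BSA). Cells ± 5 or 50 μM ligand 10 min at 25 °C in 0.2 mM CaCl₂/2 mM MnCl₂ (activating), then Alexa647-Fn (15 μg/mL) plus Alexa488 anti-β3 AP3, 30 min at 25 °C. Resting control in 1 mM Ca²⁺/1 mM Mg²⁺. Flow cytometry on AP3-positive cells; Fn MFI expressed as % of AP3 MFI.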

[7] = biological target: T2, Proteinase-activated receptor 2; assay: as §1; format: functional, cell-based, EA.hy 926; method in brief: as §2
[8] = biological target: T2, Proteinase-activated receptor 2; assay: as §3; format: functional, cell-based, EA.hy 926
[9] = biological target: T2, Proteinase-activated receptor 2; assay: as §4; format: functional, cell-based, EA.hy 926

Row | Compound | inhibition [3] | EC50 [4] [nM] | further results
1 | COc1ccnc(NCCCOc2ccc(C[C@@H](CC(=O)O)NC(=O)c3ccc(OCc4cn(CCOCCOCCOCCOCCOCCOCCNC(=O)[C@@H](NC(=O)[C@H](CC5CCCCC5)NC(=O)c5ccno5)C5CCCCC5)nn4)cc3)cc2)c1 | Active | 1200 | Activity [1]: Active; Activity [2]: Active; Activity [5]: Active
2 | CC[C@H](C)[C@H](NC(=O)[C@H](CC(C)C)NC(=O)c1ccco1)C(=O)NCC(=O)N[C@@H](CCCNC(=N)N)C(=O)N[C@@H](CC(C)C)C(=O)N[C@@H](CCCN)C(=O)NCCOCCOCCOCCOCCOCCOCCOCCOCCOCCOCCOCCOCCOCCOCCOCCOCCOCCOCCOCCOCCOCCOCCOCCn1cc(C[C@H]2CN[C@@H](CCCNC(=N)N)C(=O)NCC(=O)N[C@@H](CC(=O)O)C(=O)N[C@H](Cc3ccccc3)C(=O)N2)nn1 | Active | 130 | inhibition [6]: Active
3 | COCc1cn(CCOCCOCCOCCOCCOCCOCCNC(=O)[C@@H](NC(=O)[C@H](CC2CCCCC2)NC(=O)c2ccno2)C2CCCCC2)nn1 | – | 890 | –
4 | CC[C@H](C)[C@H](NC(=O)[C@H](CC(C)C)NC(=O)c1ccco1)C(=O)NCC(=O)N[C@@H](CCCN=C(N)N)C(=O)N[C@@H](CC(C)C)C(=O)N[C@@H](CCCN)C(N)=O (2Furoyl-LIGRL[Orn]-NH2) | – | 350 | –
5 | CC[C@H](C)[C@H](NC(=O)[C@H](CC(C)C)NC(=O)c1ccco1)C(=O)NCC(=O)N[C@@H](CCCNC(=N)N)C(=O)N[C@@H](CC(C)C)C(=O)N[C@@H](CCCN)C(=O)NCCOCCOCCOCCOCCOCCOCCn1cc(COC)nn1 (2Furoyl-LIGRL[Orn]-X1) | – | 73 | –
6 | N=C(N)NCCC[C@@H]1NC[C@H](Cc2cn(CCOCCOCCOCCOCCOCCOCCOCCOCCOCCOCCOCCOCCOCCOCCOCCOCCOCCOCCOCCOCCOCCOCCOCCNC(=O)[C@@H](NC(=O)[C@H](CC3CCCCC3)NC(=O)c3ccno3)C3CCCCC3)nn2)NC(=O)[C@@H](Cc2ccccc2)NC(=O)[C@H](CC(=O)O)NC(=O)CNC1=O | Active | 2500 | EC50 [7]: 1200 nM; EC50 [8]: 3500 nM; inhibition [6]: Active; EC50 [9]: 1200 nM
7 | CC[C@H](C)[C@H](NC(=O)[C@H](CC(C)C)NC(=O)c1ccco1)C(=O)NCC(=O)N[C@@H](CCCNC(=N)N)C(=O)N[C@@H](CC(C)C)C(=O)N[C@@H](CCCN)C(=O)NCCOCCOCCOCCOCCOCCOCCOCCOCCn1cc(C[C@H]2CN[C@@H](CCCNC(=N)N)C(=O)NCC(=O)N[C@@H](CC(=O)O)C(=O)N[C@H](Cc3ccccc3)C(=O)N2)nn1 | – | 62 | –
